Results taken from article PMC7862202 (Clinical Pharmacokinetics, 2020).

What was measured:
[1] = cited from earlier work
native EML4-ALK = conditions: read-out: IC90 for inhibition of native EML4-ALK; cellular assays; cited from earlier work
[2] = cited from earlier work; remark: listed apart in the source
[3] = cited from earlier work; remark: listed apart in the source
[4] = cited from earlier work; remark: listed apart in the source
[5] = test system: patients with ALK + NSCLC who are ALK inhibitor naive; conditions: first interim analysis, blinded independent review committee; cited from earlier work
[6] = cited from earlier work; remark: listed apart in the source
[7] = cited from earlier work; remark: listed apart in the source
EML4-ALK mutants = conditions: read-out: IC90 range for EML4-ALK mutants; cellular assays; cited from earlier work
[8] = test system: patients with locally advanced or metastatic ALK-positive NSCLC; conditions: 180 mg qd with a 7-day lead-in at 90 mg qd; crizotinib-refractory patients; cited from earlier work
human plasma proteins = conditions: cited from earlier work
[9] = Population pharmacokinetic model; type: in vivo, human; conditions: for Variability in CL/F explained by albumin: albumin as covariate in the final model
Method in brief: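 Plasma measured by two validated LC/MS methods, combined range 0.1–2500 ng/mL. Inter-individual effects multivariate normal; residual error additive, proportional or mixed. Covariates tested on CL/F and V1/F in two steps. 1000 bootstrap replicates with replacement; 1000-replicate prediction-corrected VPC.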

[10] = cited from earlier work; remark: listed apart in the source
[11] = single oral 180-mg radiolabeled dose, healthy volunteers

Q: What does the source list for COc1cc(N2CCC(N3CCN(C)CC3)CC2)ccc1Nc1ncc(Cl)c(Nc2ccccc2P(C)(C)=O)n1 [brigatinib]?
A: Permeability [1]: high; IC90 (native EML4-ALK): 38 nM; Solubility [2]: high; Decrease in maximum plasma concentration following a high-fat meal [3]: 13%; Effect of a high-fat meal on AUC [3]: without a corresponding decrease in AUC; Increase in unbound AUC0–∞, severe renal impairment vs normal renal function [4]: approximately twofold; 12-month event-free rate [5]: 67%; Enzymes metabolizing the remainder to inactive or minor metabolites [6]: primarily by cytochrome P450 (CYP) 3A and CYP2C8; Oral bioavailability [6]: orally bioavailable; Increase in unbound brigatinib systemic exposure (AUC0–∞), severe hepatic impairment (Child–Pugh C) [7]: approximately 37%; IC90 (EML4-ALK mutants): 22 to 762 nM; Median progression-free survival [8]: 16.7 months; Bound to human plasma proteins (human plasma proteins): approximately 90%; Variability in CL/F explained by albumin [9]: approximately 5%; Variability in CL/F explained by albumin ([9]; listed as Brigatinib): Albumin was included as a covariate on apparent clearance in the final population pharmacokinetic model, explaining approximately 5% of variability in apparent clearance.; Albumin covariate effect on CL/F, bootstrap median (2.5th to 97.5th percentile) ([9]; bootstrap of 1000 replicates): 0.656 (0.474–0.849); CL/F, bootstrap median (2.5th to 97.5th percentile) ([9]; bootstrap of 1000 replicates): 10.6 (10.2–11.1) L/h; Mean transit time, bootstrap median (2.5th to 97.5th percentile) ([9]; bootstrap of 1000 replicates): 0.9 (0.8–1.0) h; Q1/F, bootstrap median (2.5th to 97.5th percentile) ([9]; bootstrap of 1000 replicates): 12.8 (10.5–16.2) L/h; Q2/F, bootstrap median (2.5th to 97.5th percentile) ([9]; bootstrap of 1000 replicates): 2.46 (1.09–4.76) L/h; V1/F, bootstrap median (2.5th to 97.5th percentile) ([9]; bootstrap of 1000 replicates): 208 (193–219) L; V2/F, bootstrap median (2.5th to 97.5th percentile) ([9]; bootstrap of 1000 replicates): 118 (83.6–147) L; V3/F, bootstrap median (2.5th to 97.5th percentile) ([9]; bootstrap of 1000 replicates): 82.3 (57.6–112) L; No. of transit compartments, bootstrap median ([9]; bootstrap of 1000 replicates, fixed): 2.35 (–); Inter-individual variability of mean transit time, % (% CV) ([9]; final population PK model): 59 (7.5) %; Mean transit time, model estimate (% CV) ([9]; final population PK model): 0.9 (3.6) h; No. of transit compartments, model estimate ([9]; final population PK model, fixed at the population estimate): 2.35; Mean transit time, model estimate (% CV) ([9]; final population PK model, listed as Brigatinib): 0.9 h; Higher CL/F at 95th percentile of albumin vs median albumin ([9]; predicted, higher than a patient with the median albumin value): ~20%; Lower CL/F at 5th percentile of albumin vs median albumin ([9]; predicted, lower than a patient with the median albumin value): approximately 22%; Overall radiolabeled dose recovered as unchanged drug [10]: Approximately 50%; Administered dose recovered in feces [10, 11]: approximately 65%; Administered dose recovered in urine [10, 11]: ~25%; Unchanged brigatinib in feces [10, 11]: 41%; Unchanged brigatinib in urine [10, 11]: 86%
